Laboratory results as given in ChEMBL document CHEMBL1123266, “Antibacterial activity of phosphono dipeptides related to alafosfalin” (J Med Chem, 1986).
Values after ≈ are worked out from the molar mass of the structure shown.

Tests used:
[1] = test system: Bacillus subtilis; assay: Minimum inhibitory concentration (MIC) to control the growth of Bacillus subtilis strain PCM 1949.; format: functional
Procedure, shortened: (§1)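 Doubling dilutions of compound were made in a defined liquid peptide medium free of peptide-mimetic antagonists, final 0.065–512 μg/mL. The inoculum was an overnight 37 °C culture diluted to about 4 × 10^6 cfu/mL, incubated overnight at 37 °C. Non-turbid samples were subcultured (0.1 mL) onto solid peptide-medium agar and incubated overnight at 37 °C to assign MIC.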

[2] = test system: Bacillus subtilis; assay: Concentration (IC50) to inhibit the growth of Bacillus subtilis; format: functional, organism-based
Procedure, shortened: (§2)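 Broth dilution in a defined liquid peptide medium lacking antagonists of small peptide mimetics. Inocula were overnight cultures grown in this medium at 37 °C and diluted to about 4 × 10^6 cfu/mL. Compound was tested as a doubling dilution series, final 0.065–512 μg/mL, incubated overnight at 37 °C. Turbidity was read, and IC50 is the concentration reducing 24-h growth to 50% of control.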

[3] = test system: Escherichia coli; assay: Concentration (IC50) to inhibit the growth of Escherichia coli.; format: functional, organism-based; procedure, shortened: as §2
[4] = test system: Klebsiella aerogenes; assay: Concentration (IC50) to inhibit the growth of Klebsiella aerogenes.; format: functional, organism-based; procedure, shortened: as §2
[5] = test system: Enterococcus faecalis; assay: Concentration (IC50) to inhibit the growth of Streptococcus faecalis.; format: functional, organism-based; procedure, shortened: as §2
[6] = test system: Staphylococcus aureus; assay: Minimum inhibitory concentration (MIC) to control the growth of Staphylococcus aureus strain PCM 2054.; format: functional; procedure, shortened: as §1
[7] = test system: Serratia marcescens; assay: Compound was evaluated for its minimum inhibitory concentration (MIC) to control the growth of Serratia marcescens strain PCM 549.; format: functional; procedure, shortened: as §1
[8] = test system: Escherichia coli; assay: Minimum inhibitory concentration (MIC) to control the growth of Escherichia coli strain PCM 2057; format: functional; procedure, shortened: as §1
[9] = test system: Staphylococcus aureus; assay: Concentration (IC50) to inhibit the growth of Staphylococcus aureus.; format: functional, organism-based; procedure, shortened: as §2
[10] = test system: Enterococcus faecalis; assay: Minimum inhibitory concentration (MIC) to control the growth of Streptococcus faecalis strain PCM 896; format: functional; procedure, shortened: as §1
[11] = test system: Serratia marcescens; assay: Concentration (IC50) to inhibit the growth of Serratia marcescens.; format: functional, organism-based; procedure, shortened: as §2
[12] = test system: Klebsiella aerogenes; assay: Minimum inhibitory concentration (MIC) to control the growth of Klebsiella aerogenes strain PCM 2063; format: functional; procedure, shortened: as §1
[13] = test system: Staphylococcus aureus; assay: Compound was evaluated for its concentration (IC50) to inhibit the growth of Staphylococcus aureus.; format: functional, organism-based; procedure, shortened: as §2
[14] = test system: Bacillus subtilis; assay: Compound was evaluated for its minimum inhibitory concentration (MIC) to control the growth of Bacillus subtilis strain PCM 1949.; format: functional; procedure, shortened: as §1
[15] = test system: Staphylococcus aureus; assay: Compound was evaluated for its minimum inhibitory concentration (MIC) to control the growth of Staphylococcus aureus strain PCM 2054.; format: functional; procedure, shortened: as §1
[16] = test system: Serratia marcescens; assay: Minimum inhibitory concentration (MIC) to control the growth of Serratia marcescens strain PCM 549.; format: functional; procedure, shortened: as §1
[17] = test system: Escherichia coli; assay: Compound was evaluated for its minimum inhibitory concentration (MIC) to control the growth of Escherichia coli strain PCM 2057.; format: functional; procedure, shortened: as §1
[18] = test system: Serratia marcescens; assay: Compound was evaluated for its concentration (IC50) to inhibit the growth of Serratia marcescens.; format: functional, organism-based; procedure, shortened: as §2

Row | SMILES | MIC [1] | MIC [6] | MIC [7] | MIC [8] | MIC [10] | MIC [12] | MIC [14] | MIC [15] | MIC [16] | MIC [17] | IC50 [2] | IC50 [3] | IC50 [4] | IC50 [5] | IC50 [9] | IC50 [11] | IC50 [13] | IC50 [18]
1 | CC(C)CC(N)C(=O)NC(C1CC1)P(=O)(O)O (configuration not stated) | > 512 µg/mL | 128 µg/mL (≈ 484 µM) | > 512 µg/mL | > 512 µg/mL | > 512 µg/mL | > 512 µg/mL |  |  |  |  | > 512 µg/mL | > 512 µg/mL | > 512 µg/mL | > 512 µg/mL | 83 µg/mL (≈ 314 µM) | > 512 µg/mL |  | 
2 | CC(N)C(=O)NC(Cc1ccccc1)P(=O)(O)O (configuration not stated) |  |  | > 512 µg/mL | > 512 µg/mL | > 512 µg/mL | > 512 µg/mL | > 512 µg/mL | > 512 µg/mL |  |  | 6.8 µg/mL (≈ 25 µM) | > 512 µg/mL | > 512 µg/mL | > 512 µg/mL |  | 14 µg/mL (≈ 51.4 µM) | 333 µg/mL (≈ 1220 µM) | 
3 | CC(N)C(=O)NC(C1CCC1)P(=O)(O)O (configuration not stated) | > 512 µg/mL | > 512 µg/mL |  | > 512 µg/mL | > 512 µg/mL | > 512 µg/mL |  |  | > 512 µg/mL |  | > 512 µg/mL | > 512 µg/mL | > 512 µg/mL | > 512 µg/mL | > 512 µg/mL | > 512 µg/mL |  | 
4 | CC(N)C(=O)NC(C)P(=O)(O)O (configuration not stated) | > 512 µg/mL | > 512 µg/mL |  |  | > 512 µg/mL | > 512 µg/mL |  |  | 64 µg/mL (≈ 326 µM) | 8 µg/mL (≈ 40.8 µM) | 512 µg/mL (≈ 2610 µM) | 0.22 µg/mL (≈ 1.12 µM) | 64 µg/mL (≈ 326 µM) | 30 µg/mL (≈ 153 µM) | 58 µg/mL (≈ 296 µM) | 0.6 µg/mL (≈ 3.06 µM) |  | 

More lines, main results first:

Row | MIC [1] | MIC [6] | MIC [7] | MIC [8] | MIC [10] | MIC [12] | MIC [14] | MIC [15] | MIC [16] | MIC [17] | SMILES | IC50 [2] | IC50 [3] | IC50 [4] | IC50 [5] | IC50 [9] | IC50 [11] | IC50 [13] | IC50 [18]
5 | 512 µg/mL (≈ 1920 µM) | > 512 µg/mL |  | > 512 µg/mL | > 512 µg/mL | > 512 µg/mL |  |  | > 512 µg/mL |  | CC(C)CC(N)C(=O)NC(C(C)C)P(=O)(O)O (configuration not stated) | 179 µg/mL (≈ 672 µM) | 282 µg/mL (≈ 1060 µM) | 0.065 µg/mL (≈ 0.244 µM) | 410 µg/mL (≈ 1540 µM) | 32 µg/mL (≈ 120 µM) | > 512 µg/mL |  | 
6 | > 512 µg/mL | > 512 µg/mL |  | > 512 µg/mL | > 512 µg/mL | > 512 µg/mL |  |  | > 512 µg/mL |  | CC(C)CC(N)C(=O)NC(C1CCC1)P(=O)(O)O (configuration not stated) | > 512 µg/mL | > 512 µg/mL | > 512 µg/mL | 230 µg/mL (≈ 826 µM) | > 512 µg/mL |  |  | > 512 µg/mL
